These results are taken from ChEMBL document CHEMBL1156317, “Design and synthesis of conformationally constrained N,N-disubstituted 1,4-diazepanes as potent orexin receptor antagonists” (Bioorg Med Chem Lett, 2010).

Data set [1] has as its target T1, Orexin/Hypocretin receptor type 1 (Homo sapiens, UniProt O43613).
T1 sequence (O43613 whole entry): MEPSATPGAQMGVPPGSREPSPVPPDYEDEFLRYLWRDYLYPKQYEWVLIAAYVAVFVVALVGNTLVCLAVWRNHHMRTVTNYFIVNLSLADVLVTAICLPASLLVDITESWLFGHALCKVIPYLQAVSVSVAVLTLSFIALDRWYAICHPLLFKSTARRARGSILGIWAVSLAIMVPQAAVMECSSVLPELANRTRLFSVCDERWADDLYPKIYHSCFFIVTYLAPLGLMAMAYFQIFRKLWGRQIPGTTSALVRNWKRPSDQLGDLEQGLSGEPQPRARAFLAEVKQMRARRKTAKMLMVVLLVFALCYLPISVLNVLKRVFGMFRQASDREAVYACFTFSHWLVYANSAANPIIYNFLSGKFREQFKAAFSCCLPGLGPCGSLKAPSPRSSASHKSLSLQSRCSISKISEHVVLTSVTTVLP
Put plainly: Binding affinity to OX1 receptor by radioligand displacement assay. Summed up: (§1)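 Displacement of a high-affinity radioligand bound to human orexin receptors. Values expressed as Ki.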

The target in data set [2] is T2, Orexin receptor type 2 (Homo sapiens, UniProt O43614).
T2 sequence (O43614 whole entry): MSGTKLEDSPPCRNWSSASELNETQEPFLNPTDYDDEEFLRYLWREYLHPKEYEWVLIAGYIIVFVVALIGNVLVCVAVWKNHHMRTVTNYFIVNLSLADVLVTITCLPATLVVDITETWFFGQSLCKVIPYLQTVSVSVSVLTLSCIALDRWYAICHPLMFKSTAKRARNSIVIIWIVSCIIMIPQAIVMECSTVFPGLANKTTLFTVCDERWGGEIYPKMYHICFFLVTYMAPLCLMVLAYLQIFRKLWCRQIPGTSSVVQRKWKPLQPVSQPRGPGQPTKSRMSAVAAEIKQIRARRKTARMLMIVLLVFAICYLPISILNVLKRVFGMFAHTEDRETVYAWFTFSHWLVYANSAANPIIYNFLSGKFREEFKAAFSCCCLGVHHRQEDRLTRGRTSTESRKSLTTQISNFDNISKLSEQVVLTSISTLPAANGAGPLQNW
Put plainly: Binding affinity to OX2 receptor by radioligand displacement assay. The gist of the method:
as §1

Data set [3] addresses T1, Orexin/Hypocretin receptor type 1. Put plainly: Antagonist activity at OX1 receptor assessed as inhibition of calcium flux by FLIPR assay. Type of data set: functional. Summed up:
(§2)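 FLIPR assay on human orexin receptors, with calcium flux as the functional read-out of antagonism. Values expressed as IC50.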
In general terms: Calcium assays in cells follow changes in intracellular calcium, usually with a dye or a luminescent sensor.

The target of data set [4] is T2, Orexin receptor type 2. Put plainly: Antagonist activity at OX2 receptor assessed as inhibition of calcium flux by FLIPR assay. The data set is classed as functional. Summed up:
as §2

Data set [5] can be described thus: Drug level in Sprague-Dawley rat plasma at 2 mg/kg, iv after 30 mins. Type of data set: ADME, organism-based. Also noted: dose 2 mg/kg, route intravenous. The gist of the method:
(§3)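 Rats aged seven to ten weeks, anesthetized with isoflurane (5% in oxygen to induce, 2% by nose cone to maintain), kept at 37 °C. Compound given by tail-vein infusion at 2 mg/kg over 30 min. At the end of infusion, CSF taken from the cisterna magna, then plasma by cardiac puncture, then the brain harvested. All samples frozen on dry ice and analysed for compound levels.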

Data set [6] is described as follows: Drug level in Sprague-Dawley rat brain at 2 mg/kg, iv after 30 mins. Type of data set: ADME, organism-based. Also noted: dose 2 mg/kg, route intravenous. The note with it: read-out: Drug uptake. Summed up:
as §3

A short description of data set [7]: Drug level in Sprague-Dawley rat CSF at 2 mg/kg, iv after 30 mins. Also noted: dose 2 mg/kg, route intravenous. The note with it: cerebrospinal fluid, read-out: Drug uptake. Type of data set: ADME, organism-based. Summed up:
as §3

The nature of data set [8]: Ratio of drug level in brain to plasma in Sprague-Dawley rat at 2 mg/kg, iv after 30 mins. The data set is classed as ADME, organism-based. Also noted: dose 2 mg/kg, route intravenous. Summed up:
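Male/female unspecified Sprague–Dawley rats, 7–10 weeks old, under isoflurane anaesthesia (5% induction, 2% maintenance via nose cone) on a 37 °C warming blanket; compound given by tail-vein infusion, 2 mg/kg over 30 min. At end of infusion CSF taken from cisterna magna, plasma by cardiac puncture, brain harvested; samples frozen on dry ice and compound levels measured to give brain/plasma ratio.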

A short description of data set [9]: Protein binding in human. The data set is classed as ADME, organism-based. As to conditions: in vivo, read-out: PB (converted).
Data set [10] can be described thus: Protein binding in rat. The data set is classed as ADME, organism-based. As to conditions: in vivo, read-out: PB (converted).
The nature of data set [11]: Lipophilicity, log P of the compound. The data set is classed as physicochemical. As to conditions: octanol/water.
Data set [12] in a line: Oral bioavailability in rat at 10 mg/kg. The note with it: in vivo. Type of data set: ADME, organism-based. Summed up:
(§4)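 Rats dosed orally at 10 mpk in VitE-TPGS and intravenously at 2 mpk in DMSO.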

Data set [13] is described as follows: Oral bioavailability in dog. Type of data set: ADME, organism-based, Canis lupus familiaris. As to conditions: in vivo.
Data set [14] is described as follows: Clearance in rat at 10 mg/kg, po and 2 mg/kg, iv. The data set is classed as ADME, organism-based. As to conditions: in vivo. Summed up: as §4
Data set [15] in a line: Clearance in dog. The data set is classed as ADME, organism-based, Canis lupus familiaris. As to conditions: in vivo.
A short description of data set [16]: Half life in rat at 10 mg/kg, po and 2 mg/kg, iv. Type of data set: ADME, organism-based. The note with it: in vivo. Summed up:
as §4

Data set [17] is described as follows: Half life in dog. Type of data set: ADME, organism-based, Canis lupus familiaris. The note with it: in vivo.
Data set [18] is described as follows: AUC (0 to 24 hrs) in rat at 10 mg/kg, po and 2 mg/kg, iv. As to conditions: plasma. Type of data set: ADME, organism-based. Summed up:
as §4

Data set [19] in a line: AUC (0 to 24 hrs) in dog. The data set is classed as ADME, organism-based, Canis lupus familiaris. Also noted: time < 24 hr. The note with it: plasma.
Data set [20] can be described thus: Cmax in rat at 10 mg/kg, po and 2 mg/kg, iv. Type of data set: ADME, organism-based. As to conditions: in vivo. The gist of the method:
as §4

The nature of data set [21]: Cmax in dog. The data set is classed as ADME, organism-based, Canis lupus familiaris. As to conditions: in vivo.
The nature of data set [22]: Apparent permeability across pig LLC-PK1 cells. Type of data set: ADME, cell-based, Sus scrofa.
The subject of the next data set is LLC-PK1. The data set is described as follows: Ratio of permeability from basolateral to apical side over apical to basolateral side in pig LLC-PK1 cells expressing MDR1.

Usually Ki stands for a measure of affinity in units of concentration, obtained from inhibition or displacement. A high value points to a looser hold on the target. A word on the IC50: it is the concentration needed to halve the response being measured. With `Cc1ccc(-n2nccn2)c(C(=O)N2CC3CC(C2)N(c2ncc4ccccc4n2)C3)c1` (single isomer, unassigned; enantiomer A), the Ki in data set [1] stood at 0.11 µM; at Orexin receptor type 2 [2], 0.155 µM. Moreover, the IC50 in data set [3] was determined as 2.5 µM; at Orexin receptor type 2 [4], 6.2 µM.
Take `Cc1ccc(-n2nccn2)c(C(=O)N2CCCN(c3ncc4cc(F)ccc4n3)CC2)c1`: the results for the Ki (in [1]; on Orexin receptor type 2 [2]) were 0.001 µM and 0.0002 µM, respectively. For the same compound, the half-inhibitory concentration (IC50) in data set [3] was 0.036 µM; at Orexin receptor type 2 [4] it was 0.027 µM.
`Cc1ccc(-n2nccn2)c(C(=O)N2CC3CC2CN(c2ncc4ccccc4n2)C3)c1` (stereo unspecified): the Ki in data set [1] was 0.012 µM; on Orexin receptor type 2 [2], 0.011 µM. In addition, the results for the IC50 (in data set [3]; on Orexin receptor type 2 [4]) were 0.077 µM and 0.11 µM, respectively.
For `Cc1ccc(-n2nccn2)c(C(=O)N2CC3CC(C2)N(c2ncc4ccccc4n2)C3)c1` (racemic), in that order: 0.0023 µM, 0.0036 µM, 0.042 µM and 0.065 µM.
For `Cc1ccc(-n2nccn2)c(C(=O)N2CC3CC2CCN3c2ncc3cc(F)ccc3n2)c1` (racemic), in that order: 1.7 µM, 3.5 µM, 3.9 µM and 3.7 µM.
What is called Kp is the ratio of the level in a tissue or fluid to that in plasma or blood. Usually logP stands for the decadic logarithm of the partition coefficient of the neutral form, usually between octanol and water. Higher therefore signals higher lipophilicity. Broadly, the bioavailability is dose-corrected exposure relative to a reference, in per cent. In general, half-life refers to the time needed for the level to fall by half in the phase considered. By AUC(0-t) is commonly meant exposure summed from dosing to a finite time, without extrapolation to infinity. A lower AUC(0-t) goes with low exposure. Broadly, the Cmax is the peak of the concentration-time curve. The Papp is a coefficient for how fast a substance crosses the barrier. For the compound `Cc1ccc(-n2nccn2)c(C(=O)N2CC3CC(C2)N(c2ncc4ccccc4n2)C3)c1` (single isomer, unassigned; enantiomer B), the figures for the Ki (in [1]; at Orexin receptor type 2 [2]) were 0.0007 µM and 0.0009 µM, respectively. The values for the IC50 (in [3]; at Orexin receptor type 2 [4]) were 0.024 µM and 0.044 µM, respectively. Moreover, the concentration at 0.5 h in [5] was 835 nM; in [6], 690 nM; in [7], 60 nM. The concentration ratio (Kp) at 0.5 h in [8] amounted to 0.8. Further, the values for the fraction unbound in data set [9] and in [10] were 0.064 and 0.073, respectively. Also, in data set [11], the logP stood at 2.6. Moreover, the bioavailability came out at 2% in [12] and 8% in data set [13]. Also, the figures for the clearance in data set [14] and in data set [15] were 45 mL/min/kg and 24 mL/min/kg, respectively. Also, the half-life in data set [16] was 42 min; in data set [17] it was 54 min. Besides, the AUC(0-t) in data set [18] was determined as 0.23 µM·h. The AUC(0-t) at 24 h in data set [19] was found to be 0.49 µM·h. Also, the results for the Cmax in data set [20] and in data set [21] were 150 nM and 510 nM, respectively. The apparent permeability coefficient (Papp) in [22] was determined as 37 ×10⁻⁶ cm/s. Also, in the data set on LLC-PK1, the Ratio was determined as 0.9.
In the case of `Cc1ccc(-n2nccn2)c(C(=O)N2CCC3CC2CN3c2ncc3cc(F)ccc3n2)c1` (racemic), the Ki in data set [1] was determined as 0.87 µM; at Orexin receptor type 2 [2], 0.26 µM. The concentration for half-maximal inhibition (IC50) in [3] was more than 5.7 µM; on Orexin receptor type 2 [4] it was more than 10 µM.
Take `Cc1ccc(-n2nccn2)c(C(=O)N2CCCN(c3ncc4ccccc4n3)CC2)c1`: the IC50 in [3] was 0.029 µM; at Orexin receptor type 2 [4], 0.027 µM. Besides, the concentration at 0.5 h in [5] is 664 nM; in data set [6], 462 nM; in [7], 19 nM. The Kp at 0.5 h in data set [8] turned out to be 0.7. Also, the fraction unbound in data set [9] is 0.024; in [10], 0.029. The same compound yielded a logP in data set [11] of 2.91. The bioavailability in [12] turned out to be 2%; in data set [13], 16%. Besides, the clearance in data set [14] was found to be 53 mL/min/kg; in data set [15], 12 mL/min/kg. Besides, the half-life was 18 min in data set [16] and 78 min in data set [17]. The compound further showed an AUC(0-t) in data set [18] of 0.19 µM·h. Also, in data set [19], the AUC(0-t) at 24 h worked out at 0.44 µM·h. Besides, the results for the Cmax in [20] and in [21] were 300 nM and 230 nM, respectively.
